Experimental data from ChEMBL document CHEMBL1143912, “Synthesis and anti-HIV evaluation of novel 1,3-disubstituted thieno[3,2-c][1,2,6]thiadiazin-4(3H)-one 2,2-dioxides(TTDDs)” (Bioorg Med Chem, 2008).
pEC50: −log10 of the molar value. Active and inactive are the calls of the source. The calls are words filed in the database; no cut-off is given here.

Tests used:
[1] = Selectivity index, Ratio of CC50 for human MT4 cells to EC50 for HIV1 3B; type: functional
Summary of the method: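 SI is CC50 in mock-infected MT-4 cells divided by EC50 against HIV-1 IIIB. Both come from the same 4-day MTT assay run in parallel in infected (MOI 0.02) and uninfected cells, each as the mean of at least two experiments.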

[2] = tested on: Human immunodeficiency virus 2; experiment: Antiviral activity against HIV2 ROD assessed as inhibition of virus-induced cytopathogenicity in MT4 cells after 4 days by MTT assay; type: functional, organism-based
Summary of the method: (§1)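 MT-4 cells at 1 × 10⁵ cells/mL infected at MOI 0.02, then immediately plated into wells holding serial concentrations of compound (DMSO stocks, 10 mg/ml). Incubated 4 days at 37 °C, then viable cells read by MTT. EC50 is the concentration protecting 50% of infected cells from viral cytopathicity. Values are means of at least two separate experiments.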

[3] = tested on: Human immunodeficiency virus 1; experiment: Antiviral activity against HIV1 3B assessed as inhibition of virus-induced cytopathogenicity in MT4 cells after 4 days by MTT assay; type: functional, organism-based; details: Human immunodeficiency virus 1, 3B, MT4, 96 h; summary of the method: as §1
[4] = Cytotoxicity against human MT4 cells after 4 days by MTT assay; type: cell-based
Summary of the method: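 Uninfected MT-4 cells were run in parallel with the antiviral assay, exposed to serial compound concentrations (DMSO stocks, 10 mg/ml) for 4 days at 37 °C, with viability read by MTT. CC50 is the concentration cutting mock-infected cell viability by 50%. ">" marks the highest concentration tested that was still non-cytotoxic. Values are means of at least two experiments.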

SMILES | Ratio CC50/EC50 [1] | Activity [2] | pEC50 [3] | CC50 at 96 h [4] [µM]
N#Cc1ccccc1CN1c2ccsc2C(=O)N(Cc2ccccc2)S1(=O)=O | >59 | inactive | 5.29 | > 306
O=C1c2sccc2N(Cc2ccccc2Cl)S(=O)(=O)N1Cc1ccccc1 | >62 | inactive | 5.32 | > 299
N#Cc1cccc(CN2c3ccsc3C(=O)N(Cc3ccccc3)S2(=O)=O)c1 | >76 | inactive | 5.40 | > 306
O=C1c2sccc2N(Cc2ccccc2Br)S(=O)(=O)N1Cc1ccccc1 | >37 | inactive | 5.14 | > 270
O=C1c2sccc2N(Cc2ccc(Cl)cc2)S(=O)(=O)N1Cc1ccccc1 | <1 | inactive | < 5.09 | 8.2
Cc1ccnc2c1NC(=O)c1cccnc1N2C1CC1 [NEVIRAPINE] | 22767 |  | 7.52 | 683
CN1c2ccsc2C(=O)N(Cc2ccccc2)S1(=O)=O | 3 | inactive | 4.15 | 202
O=C1c2sccc2N(Cc2ccc(Cl)cc2Cl)S(=O)(=O)N1Cc1ccccc1 | 5 | inactive | 4.28 | 247
N#CCN1C(=O)N(Cc2ccccc2)S(=O)(=O)c2cscc21 | 559 |  | 6.05 | 503
Cc1cn([C@H]2C[C@H](N=[N+]=[N-])[C@@H](CO)O2)c(=O)[nH]c1=O [ZIDOVUDINE] | 50587 |  | 9.15 | 35.6
N#Cc1ccc(CN2c3ccsc3C(=O)N(Cc3ccccc3)S2(=O)=O)cc1 | <1 | inactive | < 5.07 | 8.5
O=C1c2sccc2N(Cc2ccc(Br)cc2)S(=O)(=O)N1Cc1ccccc1 | <1 | inactive | < 5.18 | 6.6
O=C1c2sccc2N(Cc2ccccc2)S(=O)(=O)N1Cc1ccccc1 | <1 | inactive | < 4.43 | 37.5
O=C1c2sccc2NS(=O)(=O)N1Cc1ccccc1 | <1 | inactive | < 3.43 | 374
N#CCN1c2ccsc2C(=O)N(Cc2ccccc2)S1(=O)=O | <1 | inactive | < 5.24 | 5.7
O=C1c2sccc2N(Cc2cccc(Cl)c2)S(=O)(=O)N1Cc1ccccc1 | >51 | inactive | 5.23 | > 299
O=C1N(Cc2ccccc2Cl)c2cscc2S(=O)(=O)N1Cc1ccccc1 | >1190 |  | 7.00 | > 119
O=C1c2sccc2N(Cc2ccc([N+](=O)[O-])cc2)S(=O)(=O)N1Cc1ccccc1 | <1 | inactive | < 3.57 | 268
